From PubChem
CaV13 ICDI inh: Primary screen for inhibitors of IQ motif and Ca2+-dependent inactivation inhibitor domain binding in CACNA1D, Förster resonance energy transfer in living cells, …; AID 743397; HEK cells, CFP/YFP FRET ICDI-IQ, plate reader, 10 min; percent FRET-ratio fall versus neutral wells; 340,000 compounds, 0.098% hits; inhibition, % at 12.3 µM;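 active means mean replicate inhibition of at least 30% and at least 1% of replicates passing that level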
GSIS activator: primary screen for activators of insulin secretion dependent on glucose, INS-1E cells, GLuc reporter luminescence. INS-1E GLuc reporter insulin secretion, 2-3 h. activation, % at 16.6 µM. 370,000 compounds, 0.61% hits;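 active means lowest replicate activation of at least 40%, so every replicate reaches that level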
GAA850 FXN act: activators of GAA850 frataxin (FXN) promoter; HEK293 lucGAA850 FXN promoter luciferase reporter, 24 h; percent of 10 µM SAHA response; 360,000 compounds, 0.56% hits; activation, % at 6 µM;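 active means activation above the average of all compounds screened plus 3 SD, cutoff fixed separately per campaign, cut at about 7.5% in these data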
Xi reactivation: X-chromosome reactivation activator; activation, % at 7.58 µM; XiGFP mouse fibroblasts, % GFP-positive cells imaging, 3 d; cells co-treated with 5-aza-dC sensitizer; scaled so ellipticine positive control = 100%; AID 743238; 360,000 compounds, 0.055% hits;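 active means mean normalized replicate activation at least 10% and every replicate at or above 10%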
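Assay system – SV40-immortalized XiGFP fibroblast cells, line 68-5-11 · Buffer or medium – DMEM supplemented with 5-aza-dC as sensitizing agent · Dosing – one concentration, pinned · Benchmarks – positive control ellipticine, 6 µM final · Times – 3 days compound exposure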
Hits are given with their value; n = inactive; x = no result given; + = active, no number. Sampled rows, rich in hits. Any-hit rate of the full collection: about 1%.

SMILES | CaV13 ICDI inh | GSIS activator | GAA850 FXN act | Xi reactivation
O=C(c1cccnc1)N(Cc1ccccc1)c1ccccc1 | n | 117.3 | n | x
CCCCCCCCOC(=O)c1c(CSC(=N)N)n(C)c2cc(Br)c(OC(C)=O)cc12 | n | 269 | n | n
CCC(=O)Nc1sc2c(c1C(N)=O)CCN(Cc1ccccc1)C2 | 48 | x | n | n
CCOC(=O)c1cnc2c(cnn2C)c1Oc1ccc(OC)cc1 | n | 61.9 | n | n
O=C1c2[nH]nc(-c3ccccc3)c2C(c2ccccc2)N1c1ccccc1 (configuration not stated) | n | 49 | x | n
CCCNC(=O)c1nnsc1S(=O)(=O)c1ccc(Cl)cc1 | n | 65 | n | n
Cc1ccc2nc3ccc(N4CCCCCCC4)nn3c(=O)c2c1 | n | x | n | x
CN(C)CCNC(=O)c1cccc(-c2cc(NC=O)c3ncc(-c4cccc(C(F)(F)F)c4)n3c2)c1 | n | 124 | n | n
OC(c1ccccc1)(c1ccccc1)C1CCN(CCCOc2cccc(OC(F)(F)F)c2)CC1 | n | 159.9 | x | n
O=C(/C=C/c1ccc(Br)cc1)c1ccc(NC(=O)c2ccco2)cc1 | n | 113.6 | n | n
Cn1ccnc1C(O)c1ccccc1 (configuration not stated) | n | n | n | n
Cn1c(=N)c(S(=O)(=O)c2ccccc2)cc2c(=O)n3ccccc3nc21 | 34 | x | n | x
COCc1cc(C)nc2sc(C(=O)Nc3ccc(OC)cc3)c(N)c12 | n | n | n | n
COc1ccc(NC(=O)Nc2ccc3c(c2)[C@H]2C[C@H](CC(=O)N4CCc5ccccc5C4)O[C@H](CO)[C@H]2O3)cc1 | x | n | x | n
O=C(C1CCCC1)N1[C@@H]2CN(S(=O)(=O)c3ccccc3)c3ccccc3[C@@H]2[C@@H]1CO | x | n | x | n
C[C@@H]1CCCCO[C@@H](CN(C)S(=O)(=O)c2cccs2)[C@H](C)CN([C@H](C)CO)C(=O)c2cc(NS(=O)(=O)c3ccccc3)ccc2O1 | x | n | x | n
Cc1c(CCC(=O)NCCC(=O)O)c(=O)oc2cc3occ(-c4ccccc4)c3cc12 | n | n | n | n
O=C(Nc1ccc(C(F)(F)F)cc1)N1C[C@@H]2N[C@H](C1)C2c1ccc(/C=C/c2ccccc2)cc1 (some centres not stated) | x | + | x | n
CCOc1cc(/C=N/NC(=O)CCn2nnc3ccccc32)ccc1O | n | 78 | n | n
CC(=O)c1c(O)c2cccc3c2n(c1=O)CCC3 | n | 40.2 | n | n
O=C(C[C@@H]1CC[C@H](NS(=O)(=O)c2ccc(F)cc2)[C@H](CO)O1)NC1CCC1 | x | n | x | n
Nc1c(C(=O)Nc2ccc(S(=O)(=O)N3CCCC3)cc2)sc2nc3cc4c(cc3cc12)CCC4 | n | n | n | 63
Cc1c(C=O)c2ccccn2c1C(=O)c1cccs1 | 32.0 | n | n | n
CC(=O)Nc1sc(N/N=C/c2ccc(O)cc2)nc1-c1ccc(C)cc1 | n | n | n | n
CCOC(=O)c1cc(CC)sc1NC(=O)COC(=O)c1ccccn1 | n | n | n | n
SMILES | CaV13 ICDI inh | GSIS activator | GAA850 FXN act | Xi reactivation
C[C@@H]1CN([C@@H](C)CO)S(=O)(=O)c2ccc(C#CC3CC3)cc2O[C@@H]1CN(C)Cc1cncnc1 | x | n | x | n
C[C@@H]1CN([C@H](C)CO)C(=O)c2c(c3ccccc3n2C)-c2ccccc2CO[C@@H]1CN(C)Cc1cccc(C(=O)O)c1 | x | n | x | n
Cc1cccc(C)c1NC(=O)c1csc([C@@H]2O[C@H](CO)[C@H](O)[C@H](O)[C@H]2O)n1 | n | 53 | n | n
N#Cc1cccc(Oc2ccc(-c3cnc4ccccc4n3)cc2)c1C#N | n | 87 | n | n
CCOCCCNC(=O)/C(C#N)=C/c1ccc(-c2ccc(S(=O)(=O)N3CCOCC3)cc2)o1 | x | x | n | x
Cc1ccc(S(=O)(=O)Nc2ccc(C(=O)NCCCn3ccnc3)cc2)cc1[N+](=O)[O-] | n | 44.2 | n | n
CN1CCN(C(=O)c2c(O)c3cccc4c3n(c2=O)CCC4)CC1 | n | x | n | x
COc1ccc(-c2cc(NC=O)c3ncc(-c4ccc(OC)c(OC)c4)n3c2)cc1 | n | 52 | n | n
COCCNC(=O)c1cc2c(=O)n3cccc(C)c3nc2n(Cc2ccncc2)c1=N | 43 | x | n | x
CCCNC(=O)N(C)C[C@H]1Oc2cc(-c3ccc(C)cc3)ccc2S(=O)(=O)N([C@@H](C)CO)C[C@H]1C | x | n | x | n
CCOC(=O)N1CCC2(CC1)CC(=O)c1c(ccc3oc(C(=O)O)c(C)c13)O2 | x | n | n | x
COc1ccc2c3c([nH]c2c1)[C@H](CO)N(C(=O)CC1CC1)CC31CN(C(=O)CC2CC2)C1 | x | n | x | n
O=C(C1CCC1)N1C[C@@H]2N[C@H](C1)C2c1ccc(/C=C/c2ccccc2)cc1 (some centres not stated) | x | n | x | n
CC(O)CN(CC(C)O)c1ccc2c(c1)Cc1cc([N+](=O)[O-])ccc1-2 (configuration not stated) | n | x | n | 29
CCCNC(=O)c1nnsc1S(=O)c1ccc(Cl)cc1 (configuration not stated) | n | 115 | n | n
CCC(=O)N1CC2(C1)[C@H](c1ccc(-c3ccc(F)cc3)cc1)[C@H](CO)N2S(C)(=O)=O | x | n | x | n
COc1ccc(C(=O)C2CCCN(C(=O)c3n[nH]c4c3CCCC4)C2)cc1OC (configuration not stated) | n | 67 | n | n
O=C(N[C@@H]1CC[C@@H](CC(=O)N2CCC(Cc3ccccc3)CC2)O[C@H]1CO)c1cnccn1 | x | n | x | n
Cc1cccn2c(=O)c3cc(C(=O)NC(C)c4ccccc4)c(=N)n(CCCn4ccnc4)c3nc12 (configuration not stated) | 75 | n | n | x
C[C@@H]1CCCCO[C@@H](CN(C)CC2CCCCC2)[C@@H](C)CN([C@H](C)CO)C(=O)c2cc(NC(=O)Nc3cccc4ccccc34)ccc2O1 | x | n | x | n
CC(C)c1[nH]nc2c1C(c1ccccc1)NC2=O (configuration not stated) | n | 44 | x | n
CCc1nc2n[nH]c(N)c2c2c1CCCC2 | x | 121 | n | x
CCCC(=O)Oc1ccc2c(C)cc(=O)oc2c1 | n | n | n | n
CCOc1ccc(CCNC(=O)COC(=O)COc2cc(C)cc(C)c2)cc1OCC | n | 45 | n | n
CCn1nc(C(=O)Nc2ccc3nc(C)sc3c2)c2ccccc2c1=O | n | 53 | n | n
SMILES | CaV13 ICDI inh | GSIS activator | GAA850 FXN act | Xi reactivation
C[C@H]1CCCCO[C@H](CN(C)Cc2ccccc2)[C@@H](C)CN([C@@H](C)CO)C(=O)c2cc(NC(=O)c3ccncc3)ccc2O1 | x | n | x | n
O=C(Nc1ccc(F)cc1)N1C[C@H]2[C@@H](c3ccccc31)[C@@H](CO)N2C(=O)c1ccccn1 | x | n | x | n
O=C(Nc1cc(Br)ccc1O)c1cnn2c(C(F)F)cc(C3CC3)nc12 | n | n | n | n
O=C(OC1CCOC1=O)c1cc(-c2cccs2)nc2ccccc12 (configuration not stated) | n | 58.9 | n | n
CO[C@H]1CN(C)C(=O)c2cc(NC(=O)C3CCC3)ccc2OC[C@H](C)N(Cc2ccccn2)C[C@@H]1C | x | n | x | n
CCC(=O)N1CC2(C1)CN(C(=O)NC1CCCC1)[C@H](CO)c1c2c2ccc(OC)cc2n1C | x | n | x | n
